Activity, half-life and K data for three molecules are collected here from ChEMBL document CHEMBL1126787 (J Med Chem, 1993).

Where only a bound is given, the exact number is not on record here.

The species entered for data set [1] is Homo sapiens. Nature of the data set: % of lactone form at equilibrium in human plasma. Type of data set: functional. In outline: (§1)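 Drug (1 μM) incubated at 37 °C in human plasma, continuously aerated with blood gas to hold pH 7.6 ± 0.1. Lactone hydrolysis followed by HPLC. t1/2 and equilibrium % lactone fitted to decay profiles by nonlinear least squares. Average of at least three independent kinetic runs.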

The species named for data set [2] is Homo sapiens. In words: n value for the binding of lactone form to human serum albumin (n value = number of amino acid per binding site). Type of data set: functional. In outline:
(§2)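 Fluorescence lifetime titration of lactone or carboxylate form (20 μM total drug) with varying HSA. Phase-shift lifetimes measured with 30 MHz modulated excitation, emission taken through a 500-nm long-pass filter. Free fraction computed as (τ − τB)/(τF − τB). K and n obtained by nonlinear least-squares fit to K = [Db]/[Df][aa]^n, where aa is amino acid residues.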

For data set [3], the species on record is Homo sapiens. In words: n value for the binding of carboxylate form to human serum albumin (n value = number of amino acid per binding site). Type of data set: functional. In outline: as §2
Data set [4] is filed under the species Homo sapiens. In words: % of lactone form at equilibrium in HSA buffer at 37 degree C in the presence of human serum albumin. In kind it is functional. In outline:
(§3)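 Lactone-to-carboxylate hydrolysis of drug (1 μM total) in PBS (137 mM NaCl, 3 mM KCl, 8 mM Na2HPO4, 1 mM KH2PO4, pH 7.4) at 37 °C, with or without 20 mg/mL (290 μM) HSA. Monitored by HPLC over time. t1/2 and equilibrium % lactone fitted to decay profiles by nonlinear least squares. Average of at least three independent kinetic runs.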

Data set [5] is described as follows: Half-life period in HSA buffer at 37 degree C in the presence of human serum albumin. The settings on record: buffer with human serum albumin. In kind it is ADME. In outline: as §3
A short description of data set [6]: Half-life period in human plasma. In kind it is ADME. In outline: as §1
The species entered for data set [7] is Homo sapiens. Nature of the data set: Association constant for the binding of lactone form to human serum albumin. Type of data set: functional. A digest of the protocol:
as §2

The species named for data set [8] is Homo sapiens. Nature of the data set: Association constant for the binding of carboxylate form to human serum albumin. Type of data set: functional. A digest of the protocol: as §2
For data set [9], the species on record is Homo sapiens. In words: % of lactone form at equilibrium in PBS buffer at 37 degree C in the absence of human serum albumin. In kind it is functional. In outline: as §3
A short description of data set [10]: Half-life period in PBS buffer at 37 degree C in the absence of human serum albumin. Type of data set: ADME. A digest of the protocol:
as §3

Data set [11] in a line: Half-life period in PBS buffer at 37 C in the absence of human serum albumin. Type of data set: ADME. A digest of the protocol: as §3
The species entered for data set [12] is Homo sapiens. In words: % of lactone form at equilibrium in HSA buffer at 37 C in the presence of human serum albumin. In kind it is functional.
The species entered for data set [13] is Homo sapiens. Nature of the data set: % of lactone form at equilibrium in PBS buffer at 37 C in the absence of human serum albumin. Type of data set: functional.
Data set [14] in a line: Half-life period in HSA buffer at 37 C in the presence of human serum albumin. Type of data set: ADME. The settings on record: buffer with human serum albumin.

As a reminder, the half-life is the time in which the quantity being followed falls by half.

Turning to `CC[C@@]1(O)C(=O)OCc2c1cc1n(c2=O)Cc2cc3ccccc3nc2-1` [CAMPTOTHECIN], the Activity was below 0.2% in the data set filed under Homo sapiens [1]; 1.8 in the data set filed under Homo sapiens [2]; 2.3 in the data set listed under Homo sapiens [3]; below 0.5% in the data set filed under Homo sapiens [4]; 13% in the data set filed under Homo sapiens [9]. The half-life in [5] worked out at 12.6 min; in data set [6] it was 10.6 min; in [10], 16.9 min. The K is 30 1/Maa in the data set listed under Homo sapiens [7] and 4700 1/Maa in the data set filed under Homo sapiens [8].
In the case of `CCc1c2c(nc3ccc(O)cc13)-c1cc3c(c(=O)n1C2)COC(=O)[C@]3(O)CC` [7-ETHYL-10-HYDROXYCAMPTOTHECIN], the Activity in the data set listed under Homo sapiens [1] was found to be 24%. For the same molecule, the half-life in data set [6] amounted to 34.3 min; in data set [11] it was 19.9 min. Also, the K in the data set filed under Homo sapiens [7] is 636 1/Maa; in the data set listed under Homo sapiens [8], 148 1/Maa.
Take `CC[C@@]1(O)C(=O)OCc2c1cc1n(c2=O)Cc2cc3cc(O)ccc3nc2-1` [HYDROXYCAMPTOTHECIN]: the Activity in the data set listed under Homo sapiens [12] came out at 4%; in the data set listed under Homo sapiens [1], 6%; in the data set listed under Homo sapiens [2], 1.7; in the data set filed under Homo sapiens [3], 1.7; in the data set listed under Homo sapiens [13], 16%. In addition, the half-life amounted to 18.6 min in data set [6], 22.1 min in data set [11] and 21.1 min in [14]. In addition, the K in the data set listed under Homo sapiens [7] is 135 1/Maa; in the data set filed under Homo sapiens [8], 264 1/Maa.
